SENP8 block-1 = inhibitors of human SENP8 protease; Q96LD8; recombinant SENP8, Nedd8 substrate fluorescence; inhibition, % at 20 µM; 360,000 compounds, 0.64% hits; in the data active means inhibition mostly above about 40%, no sharp cut-off; inactive means mostly below about 27%
SENP7 block = inhibitors of human SENP7 protease. Q9BQF6. recombinant SENP7, Z-RLRGG-aminoluciferin luminescence, 40 min. inhibition, % at 5 µM. 330,000 compounds, 1.5% hits. AID 434973;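 active means inhibition above about 50% at the single test dose, limit read from the data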
Apaf-1 inh = blocks human Apaf-1 apoptosome activity. O14727. reconstituted apoptosome caspase-3 activity, DEVD-Rh110 fluorescence. inhibition, % at 20 µM. 330,000 compounds, 0.71% hits; active means inhibition of at least 40% at 20 µM
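Material: reconstituted apoptosome with Apaf-1, cytochrome c, caspase-9, procaspase-3, dATP / Buffer or medium: pH 7.5 Hepes buffer with CHAPS, BSA, DTT / Also added: cytochrome c with DEVD-Rh110 / Schedule: compound with Apaf-1, dATP, procaspase-3 30 min, then 50 min reaction, room temperature / Technique: rhodamine 110 fluorescence at Ex 480/Em 540 nm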
SENP6 inh = SENP6 protease inhibition. Q9GZR1. AID 2599. Recombinant SENP6 catalytic domain, aminoluciferin luminescence. inhibition, % at 10 µM. 330,000 compounds, 1.8% hits;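 active means inhibition above about 50% at the single tested dose, limit read from the data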
UBC13 polyUb = blocks human UBC13 polyubiquitin chain formation; 330,000 compounds, 0.47% hits; P61088; inhibition, % at 20 µM; AID 485273; TR-FRET; in the data active means inhibition above about 45%, passing the limit was not always enough
Target sequence (P61088 whole entry, looked up): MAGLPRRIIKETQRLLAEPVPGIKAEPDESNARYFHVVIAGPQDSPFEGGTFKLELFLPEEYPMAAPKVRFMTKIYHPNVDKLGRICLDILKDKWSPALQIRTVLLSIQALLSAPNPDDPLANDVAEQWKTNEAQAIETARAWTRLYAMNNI
SENP8 block-2 = inhibitors of human SENP8 protease; Q96LD8; AID 2540; 330,000 compounds, 1.2% hits; inhibition, % at 10 µM; purified SENP8, Z-RLRGG-aminoluciferin cleavage, luminescence; in the data active means inhibition above about 50%
SENP8 conf = human SENP8 inhibition, confirmed; shares compounds with SENP7 block; Recombinant SENP8, Z-RLRGG-aminoluciferin luminescence, 60 min; inhibition, % at 12.5 µM; 6,200 compounds, 40% hits; AID 488912;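 active means mean inhibition across replicates above about 50%, limit read from the data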
SENP6 conf = confirmation of human SENP6 protease inhibitors | inhibition, % at 12.5 µM | AID 488915 | shares compounds with SENP7 block | recombinant SENP6, Z-RLRGG-aminoluciferin luminescence | 6,200 compounds, 58% hits
SENP7 conf = confirmation of human SENP7 protease inhibitors | shares compounds with SENP7 block | recombinant SENP7, Z-RLRGG-aminoluciferin luminescence, 40 min | inhibition, % at 12.5 µM | 6,200 compounds, 69% hits | AID 488917
Casp3 select = inhibits human caspase-3 in SENP selectivity test; 6,200 compounds, 60% hits; inhibition, % at 12.5 µM; shares compounds with SENP7 block; AID 488918; purified caspase-3, Z-DEVD-aminoluciferin luminescence, 60 min;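 active means mean inhibition above about 50%, limit read from the data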
Target sequence (P42574 28-227 limits assumed): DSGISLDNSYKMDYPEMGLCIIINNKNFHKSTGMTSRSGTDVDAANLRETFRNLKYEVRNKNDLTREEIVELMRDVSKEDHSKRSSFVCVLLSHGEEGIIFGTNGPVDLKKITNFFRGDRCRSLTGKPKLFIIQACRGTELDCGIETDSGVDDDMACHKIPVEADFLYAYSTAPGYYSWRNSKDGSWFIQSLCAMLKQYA
Luc interf = interferes with luciferase luminescence in SENP counter-screen; Pre-incubated SENP8/Z-RLRGG-aminoluciferin, luciferase luminescence interference; shares compounds with SENP7 block; 6,200 compounds, 39% hits; inhibition, % at 12.5 µM;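 active means mean inhibition above about 50% when retested at one dose, limit read from the data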
A number is an active result; n = inactive; x = no result shown. The list is not random: actives were taken first. Their share in the collection is about 3%.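 How the source made its calls, unless noted: active means mean inhibition above about 50% in the one-dose retest (limit read from the data); inactive means the rest.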

SMILES	SENP8 block-1	SENP7 block	Apaf-1 inh	SENP6 inh	UBC13 polyUb	SENP8 block-2	SENP8 conf	SENP6 conf	SENP7 conf	Casp3 select	Luc interf
CC(=O)/C(N=Nc1ccc(OC(F)(F)F)cc1)=C(\C)O	n	n	n	n	n	n	x	x	x	x	x
CCN(CC)CCCNC(=O)c1c(O)c2c([nH]c1=O)CCCC2	n	59	n	n	n	n	n	n	n	n	n
NC(CC(=O)OC1CCCCC1)C(=O)OC1CCCCC1 (centres undefined)	n	n	n	77	n	n	n	n	n	n	n
CN(Cc1ccc(Cl)cc1Cl)C(=O)C1CSC2(C)CCC(=O)N12 (centres undefined)	n	x	x	x	x	x	x	x	x	x	x
Cn1c(CNc2ccc(F)cc2)nc2ccccc21	n	78	n	80	n	58	72	72	92	87	75
COCCn1c(Cc2ccccc2)nnc1SCC(=O)NC1CC1	n	n	n	n	n	n	x	x	x	x	x
COc1ccc(NC(=O)c2ccc3nc(C)sc3c2)cc1	n	n	n	n	n	n	x	x	x	x	x
O=C(c1cc2ccccc2o1)c1cccs1	n	72	n	n	n	51	n	75	93	68	58
Cc1nn(C)cc1CN(C)C(=O)c1cc(-c2ccccc2)nc2ccc(Br)cc12	n	n	n	n	n	n	x	x	x	x	x
CCS/C(N)=N/N=C/c1cc(C)ccc1O	n	51	n	71	n	n	62	62	87	62	n
CCOc1ccc(OCCSc2nc(C)cc(=O)[nH]2)cc1	n	51	n	66	n	70	n	72	61	79	n
O=C(O)c1ccc(C=NN2CCCCCC2)cc1	n	x	x	x	x	x	x	x	x	x	x
O=c1[nH]c(C(Cl)(Cl)Cl)nc2ccc3ccccc3c12	n	n	n	88	n	74	n	71	80	60	n
CCCCN(C)C(=O)c1cc2cc3cc(OC)ccc3nc2o1	n	n	n	n	n	n	x	x	x	x	x
Cc1nn(-c2ccc(F)cc2)c2sc(C(=O)O)cc12	n	98	n	n	n	n	n	n	n	n	n
CCSc1nsc(NC(=O)Nc2ccc(F)cc2F)n1	n	n	n	52	n	n	n	n	65	n	n
COc1ccc(-c2cc(-c3ccccc3)n[nH]2)c(O)c1	n	65	n	68	n	66	74	72	90	n	72
CN(c1ccc(C(=O)Nc2ccc(Cl)cn2)cc1)S(=O)(=O)c1ccccc1	n	n	n	n	n	n	x	x	x	x	x
CCCCn1nc(C(=O)Nc2ccccc2N2CCCC2)c2ccccc2c1=O	n	n	n	n	n	n	x	x	x	x	x
Cc1ccc(C)c(N(CC(=O)NC2CCCC2)C(=O)c2csnn2)c1	n	n	n	n	n	n	x	x	x	x	x
CC(=O)/C(N=Nc1ccc2c(c1)OCCO2)=C(\C)O	n	82	n	79	n	75	81	80	96	92	60
COc1ccc(/C=C2\Oc3ccccc3C2=O)cc1	n	97	n	93	n	92	n	94	101	94	88
CCOC(=O)CC(NC(=O)c1cc2ccccc2oc1=O)c1cccc([N+](=O)[O-])c1 (centres undefined)	n	n	n	n	n	n	x	x	x	x	x
COc1ccccc1C(=O)NC(=O)Nc1cccc(Cl)c1	n	85	n	79	n	82	n	n	n	n	n

Screening results deposited in PubChem by Sanford-Burnham Center for Chemical Genomics.
